Measured values: ChEMBL document CHEMBL3792376, “Exploiting the Chromone Scaffold for the Development of Inhibitors of Corticosteroid Biosynthesis” (J Med Chem, 2016)
pIC50: −log10 of the molar value.

Assays:
[1] = species on record: Homo sapiens; experiment: Selectivity index, ratio of IC50 for human CYP11B2 to IC50 for human CYP11B1
Procedure, shortened: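 Calculated as IC50(CYP11B2)/IC50(CYP11B1). Both IC50s come from V79 MZh hamster fibroblasts expressing the human enzyme, with 100 nM radiolabelled deoxycorticosterone: 6 h for 11B1 and 30 min for 11B2. Readout by HPTLC.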

[2] = target: T1, Cytochrome P450 11B2, mitochondrial (Homo sapiens, UniProt P19099); experiment: Inhibition of human CYP11B2 expressed in V79 MZh cells using [1,2-3H]-11-deoxycorticosterone as substrate for 30 mins by HPTLC analysis; type: cell-based, V79MZh
T1 sequence (P19099 whole entry): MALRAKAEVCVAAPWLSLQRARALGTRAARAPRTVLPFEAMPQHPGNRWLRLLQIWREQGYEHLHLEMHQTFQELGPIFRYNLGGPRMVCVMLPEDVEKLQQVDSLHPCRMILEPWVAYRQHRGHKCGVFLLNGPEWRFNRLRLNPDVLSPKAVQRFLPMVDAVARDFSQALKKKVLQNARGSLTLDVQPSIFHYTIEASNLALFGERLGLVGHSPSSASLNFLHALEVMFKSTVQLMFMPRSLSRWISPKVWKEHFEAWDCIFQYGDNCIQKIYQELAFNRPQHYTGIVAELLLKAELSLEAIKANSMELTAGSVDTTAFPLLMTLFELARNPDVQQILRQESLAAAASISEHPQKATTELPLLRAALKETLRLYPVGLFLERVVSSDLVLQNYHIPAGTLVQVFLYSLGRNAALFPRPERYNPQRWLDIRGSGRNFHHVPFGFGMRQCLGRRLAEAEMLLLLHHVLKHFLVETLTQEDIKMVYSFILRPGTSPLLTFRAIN
Procedure, shortened: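 Confluent V79 MZh hamster fibroblasts expressing human CYP11B2, in 6-well plates. Reaction started with [1,2-3H]-11-deoxycorticosterone (100 nM) plus inhibitor at several concentrations and run 30 min. Chloroform extraction of supernatant, then HPTLC of steroids. Mean of ≥3 experiments, relative SD <25%.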

[3] = target: T2, Cytochrome P450 11B1, mitochondrial (Homo sapiens, UniProt P15538); experiment: Inhibition of human CYP11B1 expressed in V79 MZh cells using [1,2-3H]-11-deoxycorticosterone as substrate for 6 hrs by HPTLC analysis; type: cell-based, V79MZh
T2 sequence (P15538 whole entry): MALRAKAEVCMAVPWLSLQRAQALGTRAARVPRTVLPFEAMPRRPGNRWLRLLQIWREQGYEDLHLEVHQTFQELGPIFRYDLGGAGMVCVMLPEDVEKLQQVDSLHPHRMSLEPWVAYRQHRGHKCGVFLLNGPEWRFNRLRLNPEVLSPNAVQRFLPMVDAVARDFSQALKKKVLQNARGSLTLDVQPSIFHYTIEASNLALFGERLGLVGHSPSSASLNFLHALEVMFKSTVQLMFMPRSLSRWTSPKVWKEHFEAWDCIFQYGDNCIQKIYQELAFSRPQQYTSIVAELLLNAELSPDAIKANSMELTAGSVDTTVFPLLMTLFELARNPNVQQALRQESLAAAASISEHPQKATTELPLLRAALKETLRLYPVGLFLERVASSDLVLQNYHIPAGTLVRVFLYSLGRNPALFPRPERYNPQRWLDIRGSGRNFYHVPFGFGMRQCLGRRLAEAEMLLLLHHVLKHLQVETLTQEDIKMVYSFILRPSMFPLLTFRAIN
Procedure, shortened: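 Hamster fibroblast V79 MZh cells stably expressing human CYP11B1, grown to confluence in 6-well plates. Radiolabelled deoxycorticosterone at 100 nM, test inhibitor across a concentration range, 6 h incubation. Supernatant extracted with chloroform and centrifuged. Steroids redissolved in chloroform and separated by HPTLC. IC50 is the mean of at least three experiments, relative SD below 25%.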

[4] = target: T3, Aromatase (Homo sapiens, UniProt P11511); experiment: Inhibition of human placental CYP19 using [1beta-3H]-androstenedione as substrate for 3 hrs measured as formation of [3]H2O in presence of NADPH
T3 sequence (P11511 whole entry): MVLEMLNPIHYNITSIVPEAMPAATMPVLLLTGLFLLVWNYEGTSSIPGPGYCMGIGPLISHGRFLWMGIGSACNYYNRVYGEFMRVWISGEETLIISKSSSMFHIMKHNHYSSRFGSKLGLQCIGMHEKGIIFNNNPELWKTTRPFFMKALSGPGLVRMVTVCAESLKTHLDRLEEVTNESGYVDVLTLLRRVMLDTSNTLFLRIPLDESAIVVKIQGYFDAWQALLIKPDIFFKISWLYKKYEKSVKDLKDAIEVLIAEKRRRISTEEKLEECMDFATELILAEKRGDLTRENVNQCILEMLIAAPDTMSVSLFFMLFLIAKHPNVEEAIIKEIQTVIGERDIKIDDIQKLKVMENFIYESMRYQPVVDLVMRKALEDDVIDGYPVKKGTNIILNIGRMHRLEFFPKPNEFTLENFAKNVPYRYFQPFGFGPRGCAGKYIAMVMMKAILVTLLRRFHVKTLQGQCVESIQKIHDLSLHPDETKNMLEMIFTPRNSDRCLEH
Procedure, shortened: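 Microsomes from fresh human term placenta. [1β-3H]androstenedione 500 nM, NADPH, glucose 6-phosphate and dehydrogenase plus inhibitor in 0.05 M phosphate pH 7.4, preincubated 5 min at 30 °C. Started with microsomal protein and run 3 h. Ethyl acetate stop, HgCl2, dextran-coated charcoal to remove steroids. 3H2O released measured. Mean of ≥3 experiments, RSD <25%.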

[5] = target: T4, Steroid 17-alpha-hydroxylase/17,20 lyase (Homo sapiens, UniProt P05093); experiment: Inhibition of human CYP17 expressed in Escherichia coli co-transfected with rat NADPH-P450 reductase using progesterone as substrate for 30 mins measured as formation of 17alpha-hydroxyprogesterone and 16alpha-hydroxyprogesterone in presence of NADPH
T4 sequence (P05093 whole entry): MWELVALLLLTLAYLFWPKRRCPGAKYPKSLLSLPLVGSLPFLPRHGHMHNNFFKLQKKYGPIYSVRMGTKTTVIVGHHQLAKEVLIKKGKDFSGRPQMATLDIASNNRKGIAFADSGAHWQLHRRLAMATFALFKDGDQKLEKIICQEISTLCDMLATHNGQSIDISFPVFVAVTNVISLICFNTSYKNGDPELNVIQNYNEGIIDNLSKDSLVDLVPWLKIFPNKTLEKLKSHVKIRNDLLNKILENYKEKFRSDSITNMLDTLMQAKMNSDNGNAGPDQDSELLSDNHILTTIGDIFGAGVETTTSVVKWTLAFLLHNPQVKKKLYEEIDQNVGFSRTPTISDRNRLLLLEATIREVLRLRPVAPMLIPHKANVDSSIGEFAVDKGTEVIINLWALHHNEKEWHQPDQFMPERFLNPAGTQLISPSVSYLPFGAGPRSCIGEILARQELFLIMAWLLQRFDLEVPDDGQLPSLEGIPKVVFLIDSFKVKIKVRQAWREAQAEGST
Procedure, shortened: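 Membrane pellet from E. coli co-expressing human CYP17 and rat NADPH-P450 reductase (lysozyme, sonication, 4 °C). Progesterone 25 μM with NADPH-generating system (NADP+, glucose 6-phosphate, G6P dehydrogenase) and inhibitor, preincubated 5 min at 37 °C. Membranes added, 30 min at 37 °C. Acid quench, ethyl acetate extraction. Readout: 17α- and 16α-hydroxyprogesterone formed. Mean of ≥3 runs.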

[6] = Cytotoxicity against HEK293 cells assessed as cell viability upto 100 times IC50 concentration for 3 hrs by MTT assay; type: cell-based; conditions: human, read-out: Activity
Procedure, shortened: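 HEK293 cells in DMEM with 10% FCS, exposed to 0.1 and 1 μM compound for 3 h at 37 °C, 5% CO2, humidified. Then MTT (5 mg/mL stock in PBS) added for a further 3 h. Stopped and lysed with 10% SDS in 0.01 N HCl. Viability from MTT reduction, expressed as % of control.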

SMILES	Ratio IC50 [1]	pIC50 [2]	pIC50 [3]	pIC50 [4]	pIC50 [5]	viability at 3 h [6] [%]
COc1ccc2c(=O)cc(Cn3ccnc3)oc2c1	1.4	5.64	5.80			
O=c1c(Cc2c[nH]cn2)coc2cc(F)ccc12	9.8	7.02	8.01	5.51	< 5.00	95
COc1ccc2c(=O)c(Cc3cccnc3)coc2c1		< 5.00	< 5.00			
COc1ccc2c(=O)c(Cn3ccnc3)coc2c1	2.1	6.11	6.43			
O=c1cc(Cc2ccncc2)oc2ccccc12	5.6	5.91	6.65			
COc1ccc2c(=O)c(Cc3ccncc3)coc2c1	5	5.49	6.21			
COc1ccc2c(=O)cc(Cc3ccncc3)oc2c1		< 5.30	5.44			
O=c1cc(Cc2cccnc2)oc2cc(F)ccc12		< 5.00	< 5.00			
O=c1c(Cn2ccnc2)coc2ccccc12	2.9	6.28	6.75			
O=c1cc(Cn2ccnc2)oc2cc(F)ccc12	1.9	6.21	6.49			
O=c1cc(Cc2cccnc2)oc2ccccc12		< 5.00	< 5.00			
O=c1cc(Cc2ccncc2)oc2cc(F)ccc12	7.8	6.19	7.08	< 5.00	< 5.00	
O=c1cc(Cn2ccnc2)oc2ccccc12	2	6.30	6.60			
O=c1c(Cc2cccnc2)coc2cc(F)ccc12		< 5.00	< 5.00			
O=c1c(Cn2ccnc2)coc2cc(F)ccc12	2.5	6.67	7.06			
COc1ccc2c(=O)cc(Cc3cccnc3)oc2c1		< 5.00	< 5.00			
O=c1c(Cc2c[nH]cn2)coc2ccccc12	4.1	6.92	7.53			95
O=c1c(Cc2ccncc2)coc2ccccc12	10.8	6.02	7.05	5.21	5.32	
COc1ccc2c(=O)c(Cc3c[nH]cn3)coc2c1	9.8	5.97	6.96	5.10	< 5.00	
O=c1c(Cc2ccncc2)coc2cc(F)ccc12	5.3	6.50	7.24	5.30	5.18	95
O=c1c(Cc2cccnc2)coc2ccccc12		< 5.00	< 5.00			
